Holding throughout (type): functional
In assay [1] the test system is Mus musculus. As to the kind of experiment: Hypolipidemic activity (9th day serum cholesterol) at 20 mg/kg in CF1 male mice. The gist of the method: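 Male CF1 mice (~25 g), dosed intraperitoneally at 20 (mg/kg)/day at 11:00 a.m. Tail-vein blood taken on day 9 between 8:00 and 9:30 a.m. into alkali-free nonheparinized microcapillary tubes, spun 3 min for serum. Cholesterol (mg %) in duplicate 25-µL nonhemolyzed serum samples by modified Liebermann-Burchard reaction. Expressed as % control.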

Assay [2] concerns Mus musculus. Put plainly: Hypolipidemic activity (14th day serum triglyceride) at 20 mg/kg in CF1 male mice. The gist of the method:
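Separate group of male CF1 mice (~25 g) dosed ip at 20 (mg/kg)/day for 14 days, injections at 11:00 a.m. Bled by tail vein on day 14 into nonheparinized microcapillary tubes, centrifuged 3 min for serum. Triglycerides (mg %) measured on duplicate 50-µL serum samples. Given as % control.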

Assay [3] relates to Mus musculus. Put plainly: Hypolipidemic activity (16th day serum cholesterol) at 20 mg/kg in CF1 male mice. The gist of the method:
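Male CF1 mice (~25 g), given 20 (mg/kg)/day ip at 11:00 a.m. On day 16, tail-vein blood collected between 8:00 and 9:30 a.m. in alkali-free nonheparinized microcapillaries and centrifuged 3 min. Serum cholesterol (mg %) from duplicate 25-µL nonhemolyzed samples by modified Liebermann-Burchard reaction. Reported as % control.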

In ChEMBL document CHEMBL1122467, “Hypolipidemic activity of phthalimide derivatives. 3. A comparison of phthalimide and 1,2-benzisothiazolin-3-one 1,1-dioxide derivatives to phthalimidine and 1,2-benzisothiazoline 1,1-dioxide congeners” (1983) one finds Control data, which are given here for 30 compounds.

With `O=S1(=O)NCc2ccccc21`, the Control with Mus musculus [1] stood at 82%; with Mus musculus [2], 86%; in the assay on Mus musculus [3], 80%.
With `O=C1NC(=O)c2ccccc21` [PHTHALIMIDE], the results for the Control in the assay on Mus musculus [1], in the assay with Mus musculus [2] and in the assay with Mus musculus [3] were 63%, 44% and 57%, respectively.
As to `O=C(O)CCCCN1C(=O)c2ccccc2C1=O`, the Control is 83% with Mus musculus [1], 54% with Mus musculus [2] and 77% with Mus musculus [3].
The corresponding values for `CC(=O)CN1C(=O)c2ccccc2C1=O` are 80%, below 48% and below 67%.
Consider `O=C1NCc2ccccc21`, for which the Control worked out at 89% with Mus musculus [1], 78% with Mus musculus [2] and 87% in the assay on Mus musculus [3].
The corresponding values for `CCCCCN1C(=O)c2ccccc2S1(=O)=O` are 106%, 62% and 58%.
On to `CC(=O)CCCN1C(=O)c2ccccc2S1(=O)=O`, for which the Control was found to be 73% with Mus musculus [1], 77% with Mus musculus [2] and 77% in the assay on Mus musculus [3].
Take `O=C(O)CCN1C(=O)c2ccccc2C1=O`: the Control in the assay with Mus musculus [1] was below 74%; in the assay on Mus musculus [2], below 58%; in the assay with Mus musculus [3] it was below 55%.
`O=C(O)CCN1Cc2ccccc2S1(=O)=O`: the Control amounted to 73% in the assay with Mus musculus [1], 76% in the assay with Mus musculus [2] and 59% in the assay with Mus musculus [3].
With `O=C(O)CCN1C(=O)c2ccccc2S1(=O)=O`, the Control worked out at 96% with Mus musculus [1], 67% with Mus musculus [2] and 47% with Mus musculus [3].
The corresponding values for `O=C(O)CCCCCN1C(=O)c2ccccc2C1=O` are 81%, 51% and 67%.
Consider `CC(=O)CN1C(=O)c2ccccc2S1(=O)=O`, for which the Control with Mus musculus [1] is reported as 95%; in the assay with Mus musculus [2], 66%; in the assay on Mus musculus [3], 52%.
With `CCCCCN1C(=O)c2ccccc2C1=O`, the Control in the assay on Mus musculus [1] is 76%; in the assay on Mus musculus [2], 75%; in the assay with Mus musculus [3], 58%.
For the compound `O=C1NS(=O)(=O)c2ccccc21` [SACCHARIN], the Control turned out to be 68% in the assay on Mus musculus [1], 51% in the assay on Mus musculus [2] and 67% in the assay on Mus musculus [3].
The corresponding values for `CCCCN1Cc2ccccc2S1(=O)=O` are 71%, 76% and 68%.
The corresponding values for `CC(=O)CCN1Cc2ccccc2S1(=O)=O` are 87%, 78% and 81%.
As to `CC(=O)CCN1C(=O)c2ccccc2C1=O`, the Control is below 67% with Mus musculus [1], below 58% in the assay with Mus musculus [2] and below 63% in the assay with Mus musculus [3].
With `CC(=O)CCCN1C(=O)c2ccccc2C1=O`, the Control with Mus musculus [1] is given as below 71%; in the assay on Mus musculus [2] it was below 59%; in the assay on Mus musculus [3], below 63%.
`CCOC(=O)CCN1C(=O)c2ccccc2S1(=O)=O`: the Control was found to be 97% in the assay on Mus musculus [1], 61% in the assay on Mus musculus [2] and 71% with Mus musculus [3].
For the compound `O=C(O)CCCN1C(=O)c2ccccc2S1(=O)=O`, the Control with Mus musculus [1] was 85%; in the assay on Mus musculus [2] it was 48%; in the assay on Mus musculus [3] it was 73%.
`CCCCN1C(=O)c2ccccc2C1=O`: the Control in the assay on Mus musculus [1] is listed as below 72%; in the assay on Mus musculus [2], 82%; in the assay on Mus musculus [3] it was below 54%.
On to `CC(=O)CCN1C(=O)c2ccccc2S1(=O)=O`, for which the Control in the assay with Mus musculus [1] was determined as 60%; in the assay on Mus musculus [2], 51%; in the assay with Mus musculus [3] it was 62%.
The corresponding values for `CCCCN1C(=O)c2ccccc2S1(=O)=O` are 76%, 76% and 56%.
With `O=C(O)CCCCN1C(=O)c2ccccc2S1(=O)=O`, the Control in the assay on Mus musculus [1] amounted to 96%; with Mus musculus [2], 44%; with Mus musculus [3], 68%.
For `CC(=O)CCN1Cc2ccccc2C1=O`, the Control with Mus musculus [1] is 88%; in the assay with Mus musculus [2] it was below 83%; in the assay with Mus musculus [3], below 84%.
Take `O=C(O)CCCCCN1C(=O)c2ccccc2S1(=O)=O`: the Control in the assay on Mus musculus [1] is on record as 90%; in the assay with Mus musculus [2] it was 55%; with Mus musculus [3], 76%.
`O=C(O)CCCN1C(=O)c2ccccc2C1=O`: the Control in the assay on Mus musculus [1] came out at 80%; in the assay with Mus musculus [2], 59%; in the assay with Mus musculus [3] it was 68%.
The corresponding values for `C=C(CN1C(=O)c2ccccc2S1(=O)=O)C(=O)O` are 85%, 101% and 85%.
Regarding `O=C(O)CCN1Cc2ccccc2C1=O`, the Control came to 87% in the assay with Mus musculus [1], 88% in the assay on Mus musculus [2] and 97% in the assay with Mus musculus [3].
On to `CCCCN1Cc2ccccc2C1=O`, for which the values for the Control in the assay on Mus musculus [1], in the assay on Mus musculus [2] and in the assay on Mus musculus [3] were 68%, 80% and 62%, respectively.
